Test results reported in ChEMBL document CHEMBL4837214, “Design, synthesis, and biological evaluation of novel tetrahydroprotoberberine derivatives to reduce SREBPs expression for the treatment of hyperlipidemia” (Eur J Med Chem, 2021).
Activity calls are given as the source filed them. The rule behind the calls is not given here.

Key:
HepG2 [1] = test: Cytotoxicity against human HepG2 cells assessed as reduction in cell viability at 10 uM after 24 hrs by CCK8 assay; type: functional
[2] = MRT (0 to infinity) in Sprague-Dawley rat at 1 mg/kg, iv measured upto 12 hrs by LC-MS/MS analysis; type: ADME, organism-based; conditions: in vivo
Summary of the method: (§1)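 Six SD rats split into two groups of three, dosed 1 mg/kg IV or 10 mg/kg orally. IV blood drawn at 2, 5, 15, 30 min and 1, 2, 4, 6, 8, 12 h. Oral blood drawn at 5, 15, 30 min and 1, 2, 4, 6, 8, 12, 24 h. Serum drug measured by LC/MS/MS. Parameters are the average of three runs.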

Mus musculus [3] = test: Hypolipidemic activity in high fat diet-induced C57BL/6J mouse assessed as reduction in SREBPs expression in liver at 170 to 340 mg/kg, po administered daily for 6 weeks by Western blot analysis; type: functional, organism-based; conditions: dose 170-340 mg/kg
Summary of the method: (§2)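 Male C57BL/6J mice, six weeks old, fed a 45%-fat diet (HFD) for 15 weeks; chow-fed mice served as controls. Obese mice were randomized to vehicle (0.1% w/v CMC-Na) or 170 or 340 mg/kg, gavaged daily for 6 weeks while diet continued. Body weight, food intake, organ weights, serum lipids, tissue histology (H&E, Oil red O), liver SREBP blots and liver qPCR followed.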

HepG2 [4] = test: Down regulation of SCD gene expression in human HepG2 cells by qRT-PCR analysis; type: functional, cell-based
[5] = Cmax in Sprague-Dawley rat at 1 mg/kg, iv measured upto 12 hrs by LC-MS/MS analysis; type: ADME, organism-based; set-up: route intravenous, dose 1 mg/kg, time <=12; conditions: in vivo; summary of the method: as §1
HepG2 [6] = test: Down regulation of intracellular TG level in human HepG2 cells at 10 uM measured after 24 hrs; type: functional, cell-based
Summary of the method: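 HepG2 cells grown in six-well plates and exposed 24 h to compound at […]. Cells collected in PBS and sonicated (5 s on, 10 s off, 60 s total). Total cholesterol or triglyceride measured with a colorimetric determination kit.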

[7] = AUC (0 to infinity) in Sprague-Dawley rat at 1 mg/kg, iv measured upto 12 hrs by LC-MS/MS analysis; type: ADME, organism-based; set-up: route intravenous, dose 1 mg/kg, time <=12; conditions: in vivo
Summary of the method: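 Six SD rats split into two groups (n=3 each), dosed once either intravenously at 1 mg/kg or orally at 10 mg/kg. Blood sampled at 2 min–12 h after IV dosing and at 5 min–24 h after oral dosing. Serum drug level measured by LC/MS/MS. AUC0-∞ is the mean of three runs.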

[8] = Half life in Sprague-Dawley rat at 1 mg/kg, iv measured upto 12 hrs by LC-MS/MS analysis; type: ADME, organism-based; conditions: in vivo; summary of the method: as §1
[9] = target: T1, Sterol regulatory element-binding protein 1 (Homo sapiens) (UniProt P36956); test: Induction of SREBP degradation expressed in human HEK293T cells assessed as increase in SREBP ubiquitination at 10 uM after 24 hrs by Western blot analysis; type: cell-based
T1 sequence (whole entry): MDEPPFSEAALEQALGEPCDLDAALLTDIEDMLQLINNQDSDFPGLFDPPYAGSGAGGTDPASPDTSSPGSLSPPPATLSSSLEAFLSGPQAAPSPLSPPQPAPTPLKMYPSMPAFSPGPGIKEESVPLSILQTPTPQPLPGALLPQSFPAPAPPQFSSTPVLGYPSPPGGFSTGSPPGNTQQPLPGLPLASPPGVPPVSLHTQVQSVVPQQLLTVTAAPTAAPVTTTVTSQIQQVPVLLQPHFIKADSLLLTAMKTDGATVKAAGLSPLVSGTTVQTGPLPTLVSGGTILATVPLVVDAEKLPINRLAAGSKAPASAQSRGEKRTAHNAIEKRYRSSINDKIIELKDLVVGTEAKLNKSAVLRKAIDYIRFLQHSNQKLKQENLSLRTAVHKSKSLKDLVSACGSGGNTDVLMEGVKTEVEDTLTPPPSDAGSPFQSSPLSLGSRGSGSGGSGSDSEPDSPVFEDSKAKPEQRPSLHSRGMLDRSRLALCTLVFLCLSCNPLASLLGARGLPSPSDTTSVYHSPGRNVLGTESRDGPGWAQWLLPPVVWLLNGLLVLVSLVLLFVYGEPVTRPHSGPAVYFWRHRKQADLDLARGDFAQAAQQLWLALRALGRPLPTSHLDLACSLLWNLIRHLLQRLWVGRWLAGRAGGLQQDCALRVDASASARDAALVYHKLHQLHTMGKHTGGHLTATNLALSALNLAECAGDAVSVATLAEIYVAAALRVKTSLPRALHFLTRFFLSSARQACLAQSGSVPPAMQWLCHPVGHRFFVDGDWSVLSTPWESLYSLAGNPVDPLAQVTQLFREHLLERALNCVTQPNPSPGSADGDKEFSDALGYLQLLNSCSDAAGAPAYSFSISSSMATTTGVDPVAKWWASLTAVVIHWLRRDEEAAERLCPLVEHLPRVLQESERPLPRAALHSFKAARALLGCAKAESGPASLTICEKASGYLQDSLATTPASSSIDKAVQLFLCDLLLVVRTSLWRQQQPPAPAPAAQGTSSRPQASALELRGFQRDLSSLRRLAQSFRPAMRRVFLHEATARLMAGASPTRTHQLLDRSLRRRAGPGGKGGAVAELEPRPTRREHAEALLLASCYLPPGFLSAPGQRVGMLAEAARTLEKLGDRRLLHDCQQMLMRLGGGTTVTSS
Summary of the method: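 293T cells seeded at 3×10⁶ per dish and transfected next day with flag-SREBP1 or flag-SREBP2 plus HA-ubiquitin. On day 2 medium replaced with DMSO or compound. On day 3 cells lysed in IP buffer and cleared at 12,000 rpm, 4 °C. Supernatant immunoprecipitated overnight at 4 °C with flag antibody or IgG. Ubiquitylated SREBPs detected by Western blot.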

[10] = target: T1, Sterol regulatory element-binding protein 1 (Homo sapiens); test: Induction of SREBP degradation in human HepG2 cells at 10 uM preincubated with MG-132 for 1 hr followed by compound additon and measured after 4 hrs by Western blot analysis; type: cell-based
Summary of the method: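 HepG2 cells pretreated 1 h with MG-132 at […]. Medium then switched to MG-132 plus vehicle or compound at […] for 4 h. SREBPs detected in lysates by Western blot.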

Mus musculus [11] = test: Hypolipidemic activity in high fat diet-induced C57BL/6J mouse assessed as reduction in cell size of WAT at 170 to 340 mg/kg, po administered daily for 6 weeks by H and E staining based assay; type: functional, organism-based; conditions: dose 170-340 mg/kg; summary of the method: as §2
[12] = Tmax in Sprague-Dawley rat at 10 mg/kg, po measured upto 24 hrs by LC-MS/MS analysis; type: ADME, organism-based; conditions: in vivo; summary of the method: as §1
[13] = Toxicity in high fat diet-induced C57BL/6J mouse assessed as change in spleen morphology at 170 to 340 mg/kg, po administered for 6 weeks by H and E staining-based assay; type: organism-based; conditions: in vivo, 1008 h, dose 170-340 mg/kg; summary of the method: as §2
[14] = Cmax in Sprague-Dawley rat at 10 mg/kg, po measured upto 24 hrs by LC-MS/MS analysis; type: ADME, organism-based; set-up: route oral, dose 10 mg/kg, time <=24; conditions: in vivo; summary of the method: as §1
Mus musculus [15] = test: […] activity in high fat diet-induced C57BL/6J mouse assessed as reduction in Scd mRNA level in liver at 170 to 340 mg/kg, po administered daily for 6 weeks by qRT-PCR analysis; type: functional, organism-based; conditions: dose 170-340 mg/kg; summary of the method: as §2

In the case of `COc1ccc2c(c1OCC1CCCCC1)CN1CCc3cc4c(cc3C1C2)OCO4` (stereo not given), the Activity (HepG2 [1]) is reported as 93%, the MRT inf [2] is reported as 3.18 h and the Activity (Mus musculus [3]) is reported as “Active”. For the same compound, the Activity (HepG2 [4]) was “Active”, the Cmax [5] was 901 ng/mL and the Activity (HepG2 [6]) was “Active”. For the same compound, the AUC(0-inf) [7] was 659 ng·h/mL, the half-life [8] was 4.95 h and the Activity [9] was “Active”. The Activity [10] was “inactive”, the Activity (Mus musculus [11]) was “Active” and the Tmax [12] was 6.67 h. For the same compound, the Activity [13] was “Non-Toxic”, the Cmax [14] was 428 ng/mL and the Activity (Mus musculus [15]) was “Active”.
